Assay results taken from ChEMBL document CHEMBL1131831, “A rapid method to identify exo-protease inhibitors” (Bioorg Med Chem Lett, 1999).

Tests used:
[1] = biological target: T1, Neutrophil elastase (Homo sapiens) (UniProt P08246); assay: Proteolysis rate constant (Kcat), when mixed with human leukocyte elastase (HLE)enzyme for the conversion of water-soluble compound to fluorescent oil-soluble compound
T1 sequence (whole entry): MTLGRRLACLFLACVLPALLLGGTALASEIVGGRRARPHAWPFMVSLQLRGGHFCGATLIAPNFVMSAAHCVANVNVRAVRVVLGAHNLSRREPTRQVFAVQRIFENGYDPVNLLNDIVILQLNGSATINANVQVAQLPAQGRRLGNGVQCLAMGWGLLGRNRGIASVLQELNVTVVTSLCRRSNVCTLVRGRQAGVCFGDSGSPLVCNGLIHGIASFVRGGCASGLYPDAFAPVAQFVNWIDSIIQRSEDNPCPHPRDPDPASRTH
Summary of the method: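 Human leukocyte elastase (1 unit = 1.2 µg; releases 1 µmol/min p-nitrophenol from N-t-BOC-L-alanine-p-nitrophenyl ester, pH 6.5, 37 °C) in 50 mM NaOAc, 100 mM NaCl, 8 mM NaN3 pH 6.0. Enzyme mixed with 12 µM substrate in buffer under a trace mineral-oil layer, shaken at 37 °C. Released fluorophore extracted into oil, diluted with n-heptane, quantified by absorbance at 424 nm against oil at 272 nm.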

[2] = Ratio of proteolysis rate constant (Kcat) to that of proteolysis constant (Km) was determined
Summary of the method: (§1)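 Porcine pancreatic trypsin (type IX), porcine pancreatic kallikrein, bovine spleen cathepsin B and porcine pancreatic elastase, each enzyme added to 12 µM substrate solution over mineral oil, shaken at 37 °C. Buffers: trypsin 10 mM Tris-HCl pH 7.8; kallikrein 50 mM Tris pH 9.0; cathepsin B 100 mM potassium phosphate pH 6.0; elastase 10 mM Tris-HCl pH 7.5. Released fluorophore in the oil is diluted with n-heptane and quantified at 424 nm against oil absorbance at 272 nm.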

[3] = system: CN(C(=O)[C@@H](CCCCC(=N)N)NC(=O)[C@H](CCCCC(=N)N)NC(=O)OCc1ccccc1)c1ccc(C#C/C=C/c2ccc([N+](=O)[O-])c(O)c2)cc1; assay: Proteolysis constant (Km), when mixed with Cathepsin B enzyme for the conversion of water-soluble compound to fluorescent oil-soluble compound; summary of the method: as §1
[4] = biological target: T2, Chymotrypsin-like elastase family member 2A (Sus scrofa) (UniProt P08419); assay: Proteolysis rate constant (Kcat), when mixed with elastase enzyme for the conversion of water-soluble compound to fluorescent oil-soluble compound; summary of the method: as §1
T2 sequence (whole entry): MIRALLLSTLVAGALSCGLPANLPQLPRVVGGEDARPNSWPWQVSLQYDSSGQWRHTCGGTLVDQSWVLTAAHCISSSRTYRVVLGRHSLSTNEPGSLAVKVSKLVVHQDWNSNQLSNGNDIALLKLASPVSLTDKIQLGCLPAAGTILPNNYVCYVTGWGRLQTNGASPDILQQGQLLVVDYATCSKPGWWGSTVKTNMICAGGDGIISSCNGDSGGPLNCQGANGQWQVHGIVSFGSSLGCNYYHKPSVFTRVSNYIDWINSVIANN

Compound | k cat [1] | k cat/Km [2] | Km [3] | k cat [4]
CC(C)C[C@H](NC(=O)[C@H](N)Cc1ccc(O)cc1)C(=O)N[C@@H](C(=O)N(C)c1ccc(C#C/C=C/c2ccc([N+](=O)[O-])c(O)c2)cc1)C(C)C | 3.6 s⁻¹ | 225000 M⁻¹ s⁻¹ | – | –
Cathepsin B (Bos taurus), P07688 | – | – | 129 µM | –
COCCOCCOCCOCCOC(=O)N[C@@H](C)C(=O)N[C@H](C)C(=O)N(C)c1ccc(C#C/C=C/c2ccc([N+](=O)[O-])c(O)c2)cc1 | – | 446000 M⁻¹ s⁻¹ | – | 145 s⁻¹
